Like-named read-outs stand apart in the source and are kept apart here. Where only a bound is given, the exact number is not on record here.

The source of these data is publication PMC7902087 (Bioorganic & medicinal chemistry, 2020).

In series [1] the test system is HePG2, MCF-7, Hela and PC3 cell lines. The series is described as follows: In vitro antitumor MTT assay, range over the four cell lines. Format: cell-based. The following applies: Homo sapiens, read-out: IC50 range towards the four cell lines.
In series [2] the test system is Human prostate cancer (PC3). The experiment in a line: In vitro antitumor MTT assay, PC3. The following applies: read-out: In vitro cytotoxicity IC50 PC3. In kind it is cell-based.
The subject of series [3] is Epitheliod Carcinoma Cervix cancer (Hela). The experiment in a line: In vitro antitumor MTT assay, Hela. The conditions noted are these: read-out: In vitro cytotoxicity IC50 Hela.
The subject of series [4] is Mammary gland Breast cancer (MCF-7). The series is described as follows: In vitro antitumor MTT assay, MCF-7.
The test system of series [5] is Hepatocellular carcinoma (HePG2). The experiment in a line: In vitro antitumor MTT assay, HePG2. Format: cell-based, human.
The test system of series [6] is Candida albicans CS351. The series is described as follows: Minimal inhibitory concentration, C. albicans. The following applies: broth dilution, 37 °C 18 h. In kind it is cell-based.
The test system of series [7] is Pseudomonas aeruginosa PAO1. The series is described as follows: Minimal inhibitory concentration, P. aeruginosa. In kind it is cell-based. The following applies: broth dilution, 37 °C 18 h. In a few lines:
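Broth microdilution with serial 1:1 dilutions of test compound in Mueller Hinton broth. Wells are inoculated with bacterial suspension at 5 × 10^6 CFU/ml, and ampicillin/clavulanic acid serves as the positive control. Plates incubate at 37 °C for 18 h. MIC is the lowest concentration with no visible growth.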

Series [8] relates to Staphylococcus aureus ATCC 29213. The experiment in a line: Minimal inhibitory concentration, S. aureus. In kind it is cell-based. The conditions noted are these: broth dilution, 37 °C 18 h.
Series [9] has as its system Bacillus cereus UW85. The experiment in a line: Minimal inhibitory concentration, B. cereus. In kind it is cell-based. The following applies: broth dilution, 37 °C 18 h.
In series [10] the test system is MCF-7 cells. The series is described as follows: Cell cycle arrest analysis. In kind it is cell-based, human.
Series [11] deals with MCF-7 cells. The series is described as follows: Detection of apoptosis. In kind it is cell-based, human. The following applies: MCF-7, 24 h.
In series [12] the test system is Human lung fibroblast (WI38) cell line. The series is described as follows: In vitro cytotoxicity against human normal cells. In kind it is cell-based. The following applies: WI-38, read-out: IC50 against WI38 normal cells.
Setting [13] is: read-out: In vitro cytotoxicity IC50 MCF-7, MTT, Mean ± SD, n = 3.
The mark [14] stands for this setting: read-out: In vitro cytotoxicity IC50 HePG2, MTT, Mean ± SD, n = 3.
Setting [15] is: Homo sapiens, MCF7, read-out: In vitro cytotoxicity IC50 MCF-7.
[16] abbreviates: Homo sapiens, HepG2, read-out: In vitro cytotoxicity IC50 HePG2.

In the case of `COc1cccc2c1C(=O)c1c(O)c3c(c(O)c1C2=O)C[C@@](O)(C(=O)CO)C[C@@H]3O[C@H]1C[C@H](N)[C@H](O)[C@H](C)O1` [DOX, doxorubicin, reference compound], the IC50 in series [1] lay within 4.17 to 8.87 µM.
Consider “(E)-2-(2-(1-(benzofuran-2-yl)ethylidene)hydrazineyl)-4-(benzofuran-5-yl)thiazole [Compound 10]”, for which the IC50 in [2] (MTT, Mean ± SD, n = 3) came to 34.2 ± 2.6 µM; in [3] (MTT, Mean ± SD, n = 3) it was 24.1 ± 2.1 µM; in [4] (setting [13]), 25.6 ± 2.2 µM; in [5] (setting [14]) it was 21.2 ± 1.8 µM.
For “(E)-3-(benzofuran-2-yl)-3-hydroxy-2-((E)-(2-methylphenyl) diazenyl)acrylaldehyde [Compound 17]”, the “Minimal inhibitory concentration C. albicans” value in series [6] is 512 µg/mL. Further, the 50% inhibitory concentration (IC50) turned out to be 77.6 ± 4.3 µM in series [2] (MTT, Mean ± SD, n = 3); 75 ± 4.2 µM in series [3] (MTT, Mean ± SD, n = 3); 83.6 ± 4.3 µM in [4] (setting [13]); 72.4 ± 3.5 µM in [5] (setting [14]). Further, the “Minimal inhibitory concentration P. aeruginosa” value in series [7] worked out at 512 µg/mL. Also, the “Minimal inhibitory concentration S. aureus” value in series [8] was determined as 8 µg/mL. Besides, in series [9], the “Minimal inhibitory concentration B. cereus” value was 256 µg/mL.
On to `C/C(=N\Nc1nc(C)cs1)c1cc2ccccc2o1` [Compound 11, (E)-2-(2-(1-(benzofuran-2-yl)ethylidene)hydrazineyl)-4-methylthiazole], for which the IC50 in [1] was in the range of 4 to 8.99 µM.
For `C/C(=N\Nc1nc(-c2ccccc2)cs1)c1cc2ccccc2o1` [Compound 8, (E)-2-(2-(1-(benzofuran-2-yl)ethylidene)hydrazinyl)-4-(4-phenyl)thiazole], the IC50 in [1] is 8.49 to 16.7 µM. The Cell cycle comment entry in series [10] was “pre-G1 apoptosis and cell growth arrest at G2/M”. Further, in series [11], the “late apoptotic induction compared to control cells” value is listed as 98 fold.
For the compound “(E)-3-(benzofuran-2-yl)-3-hydroxy-2-((E)-(3-methylphenyl) diazenyl)acrylaldehyde [Compound 16]”, the IC50 was found to be 63.3 ± 3.9 µM in series [2] (MTT, Mean ± SD, n = 3); 69.4 ± 4 µM in series [3] (MTT, Mean ± SD, n = 3); 66.2 ± 3.9 µM in series [4] (setting [13]); 52.3 ± 3.1 µM in [5] (setting [14]). In addition, the “Minimal inhibitory concentration S. aureus” value in series [8] was found to be 64 µg/mL. Moreover, the “Minimal inhibitory concentration B. cereus” value in series [9] came to 128 µg/mL.
Consider `C/C(=N\N=C\c1ccc([N+](=O)[O-])cc1)c1cc2ccccc2o1` [Compound 22, (E)-1-(1-(benzofuran-2-yl)ethylidene)-2-((E)-4-nitrobenzylidene) hydrazine], for which the 50% inhibitory concentration (IC50) in [2] (Homo sapiens) was more than 100 µM; in [3] (Homo sapiens, HeLa), more than 100 µM; in series [4] (setting [15]), 88.5 ± 4.6 µM; in series [5] (setting [16]), 77.4 ± 3.9 µM.
Take `COc1ccc(/N=N/C(C=O)=C(/O)c2cc3ccccc3o2)cc1` [Compound 13, (E)-3-(benzofuran-2-yl)-3-hydroxy-2-((E)-(4-methoxyphenyl)diazenyl)acrylaldehyde]: the IC50 in series [12] stood at 83.5 µM.
Consider `CCOC(=O)Cc1csc(N/N=C(\C)c2cc3ccccc3o2)n1` [Compound 9, Ethyl (E)-2-(2-(2-(1-(benzofuran-2-yl)ethylidene)hydrazineyl)thiazol-4-yl)acetate], for which, in series [1], the concentration for half-maximal inhibition (IC50) is 6.55 to 13.1 µM. In addition, the Cell cycle comment entry in series [10] is “pre-G1 apoptosis and cell growth arrest at G2/M”. The “late apoptotic induction compared to control cells” value in [11] is reported as 54 fold. Moreover, the late apoptotic induction in series [11] (control 0.15%) was 8.1%.
As for `C/C(=N\N=C\c1cccc(Cl)c1)c1cc2ccccc2o1` [Compound 23, (E)-1-(1-(benzofuran-2-yl)ethylidene)-2-((E)-3-chlorobenzylidene)hydrazine], the IC50 in [2] (Homo sapiens) was 91.8 ± 4.9 µM; in series [3] (Homo sapiens, HeLa), more than 100 µM; in series [4] (setting [15]) it was more than 100 µM; in series [5] (setting [16]), 86.5 ± 4.3 µM.
